In data set [1] the test system is healthy white male volunteers. The data set is described as follows: Hemodynamic profile. Format: in vivo, human. The method in brief: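 Healthy men took test compound 10 mg or placebo once daily for 16 days, with a second test compound (25, 50, 100 mg) ~2 h later on days 13–15. After 15 min supine, seated then standing (2 min) SBP, DBP and HR were taken from 1.25 to ~5 h post-dose on days 0 and 12–15. Baseline was the mean of four seated pre-co-dose values. ANCOVA was run per dose; standing data were descriptive.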

A short description of data set [2]: Sildenafil pharmacokinetics in plasma. It counts as in vivo, human. In a few lines:
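For the co-administered compound, plasma (EDTA K3) was drawn 3, 4, 6, 8, 12 and 24 h after test compound/placebo on days 13–15, with dosing at 2 h. Processing used a deuterated internal standard and methyl tert-butyl ether liquid-liquid extraction, then a validated LC assay. Samples were stored at −20 °C and analysed within 38 days. Log AUC(0–22) and Cmax went through ANOVA per dose; the test/placebo ratio was given with 90% CIs.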

For data set [3] the following is noted: cited from earlier work.
Data set [4] relates to healthy subjects. The following applies: cited from earlier work.
Data set [5] has as its system patients with HF with reduced ejection fraction. The following applies: vericiguat 10 mg once daily; cited from earlier work.
The subject of data set [6] is healthy white male volunteers. The data set is described as follows: Safety and tolerability. Format: in vivo, human. The method in brief:
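Safety covered AEs, coded by MedDRA 19.0; an AE counted as treatment-emergent if it began or worsened from first dose to 30 days post-treatment, and investigators judged relatedness. Fasting haematology, chemistry, coagulation and urinalysis were collected at screening, pre-dose days 0 and 12–15, day 16 and follow-up. Vital signs and ECGs were taken after 15 min supine rest, pre-dose and 5.5 h post-dose (day 12 pre-dose only). All dosed subjects were included.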

A short description of data set [7]: Vericiguat pharmacokinetics in plasma. It counts as in vivo, human. In a few lines:
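Test compound was 10 mg once daily after breakfast. Lithium-heparin plasma was sampled pre-dose and at 0.5–15 h on days 12–15, plus 24 h on day 16. A labelled internal standard was added, then automated acetonitrile/ammonium acetate/formic acid precipitation and validated LC. QC accuracy was 93.88–101.33% and CV 1.24–2.58%; storage was −20 °C, analysis within 36 days. Log AUC(0–24) and Cmax were analysed by ANOVA (administration, subject).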

Data set [8] concerns patients with pulmonary arterial hypertension. Conditions: 12 weeks, riociguat 1.0–2.5 mg with sildenafil 20 mg three times daily; cited from earlier work.
[9] abbreviates: ANCOVA, day 14, both groups + sildenafil 50 mg.
Where [10] appears, read: during treatment with sildenafil, days 13–15.
Setting [11] is: whole study, both groups also received sildenafil on days 13–15.

As to `CCCc1nn(C)c2c(=O)[nH]c(-c3cc(S(=O)(=O)N4CCN(C)CC4)ccc3OCC)nc12` [Sildenafil], the “Dose dependency of BP-reducing effect” value in data set [1] (25, 50, 100 mg, placebo group) was “no clear dose dependency”. Also, the “Mean decreases from baseline in BP” value in data set [1] (after single doses of sildenafil on days 13–15, placebo group) is no more than 5.3 mmHg. Moreover, in data set [1] (days 13–15, placebo group), the “Mean maximum decreases in BP” value was no more than 11.0 mmHg. Besides, in data set [2] (across sildenafil 25–100 mg), the “Increase in sildenafil AUC(0–22), vericiguat group compared with placebo group” value is on record as 13–22% and the “Increase in sildenafil Cmax, vericiguat group compared with placebo group” value is 14–20%. Besides, in data set [2] (sildenafil 25 mg), the “Increase in sildenafil AUC(0–22) with co-administration of vericiguat” value amounted to 22.4% and the “Increase in sildenafil Cmax with co-administration of vericiguat” value (“Increase in sildenafil Cmax … of vericiguat” for short) was 14.2%. Moreover, in data set [2] (sildenafil 50 mg), the “Increase in sildenafil AUC(0–22) with co-administration of vericiguat” value is given as 17.1% and the “Increase in sildenafil Cmax … of vericiguat” value turned out to be 20.4%. In addition, in data set [2] (sildenafil 100 mg), the “Increase in sildenafil AUC(0–22) with co-administration of vericiguat” value is given as 13.0% and the “Increase in sildenafil Cmax … of vericiguat” value is on record as 17.1%. For the same compound, the “Time required to achieve the geometric mean Cmax of sildenafil” value in data set [2] (sildenafil 100 mg, day 15, co-administered with vericiguat) was 2 h. For the same compound, the “Time required to achieve the geometric mean Cmax of sildenafil” value in data set [2] (sildenafil 100 mg, day 15, with placebo) was 1 h. For the same compound, the “Increase in sildenafil exposure when co-administered with vericiguat” value in data set [2] (sildenafil 25–100 mg) is on record as no more than 22%. For the same compound, in data set [3], the Terminal half-life entry is “about 4 h” and the “Time to achieve Cmax” value was 1 to 2 h. In data set [4] (healthy volunteers), the “Mean maximum decrease in DBP” value is on record as 5.3 mmHg and the “Mean maximum decrease in SBP” value is recorded as 8.3 mmHg.
For `COC(=O)Nc1c(N)nc(-c2nn(Cc3ccccc3F)c3ncc(F)cc23)nc1N` [Vericiguat], the “Change in seated HR, LS mean difference ‘vericiguat-placebo’” value in data set [1] (ANCOVA, day 13, both groups + sildenafil 25 mg) is reported as 0.96 bpm. Moreover, in data set [1] (setting [9]), the “Change in seated HR, LS mean difference ‘vericiguat-placebo’” value was 0.81 bpm and the “Change in seated SBP, LS mean difference ‘vericiguat-placebo’” value is 1.36 mmHg. For the same compound, the “Change in seated HR, LS mean difference ‘vericiguat-placebo’” value in data set [1] (ANCOVA, day 15, both groups + sildenafil 100 mg) turned out to be 1.38 bpm. In addition, in data set [1] (day 0), the “Maximum SBP when seated or standing” value turned out to be 143 mmHg, the “Minimum SBP when standing” value is 97 mmHg and the “Standing HR” value is recorded as 54–108 bpm. Further, in data set [1] (day 12), the “Maximum SBP when seated or standing” value is 141 mmHg, the “Minimum SBP when standing” value came out at 93 mmHg and the “Standing HR” value is 53–102 bpm. In addition, the “Range of standing HR values” in data set [1] (day 13, with sildenafil 25 mg) is reported as 54–114 bpm. Besides, in data set [1] (day 14, with sildenafil 50 mg), the “Range of standing HR values” was 54–119 bpm. In addition, the “Range of standing HR values” in data set [1] (day 15, with sildenafil 100 mg) is 53–127 bpm. Also, the “Minimum standing SBP” value in data set [1] (days 13–15, with sildenafil) was 81–91 mmHg. The “Composite endpoint of death from cardiovascular causes or hospitalization for HF, hazard ratio” value in data set [5] is 0.90. In addition, in data set [3], the Half-life is 20 to 30 h. Moreover, the “Onset (time after intake)” value in data set [3] (intake with food as recommended) was ~ 4 h. In data set [3] (steady state, after intake), the “Time to achieve maximum plasma concentration (Cmax)” value was “approximately 4 h”. In data set [6] (by treatment group, whole study), the “TEAEs of mild intensity” value worked out at 81.3%. Moreover, in data set [6] (days 0–12, vericiguat group), the “Subjects with dyspepsia (TEAE)” value turned out to be 25.0% and the “Subjects with gastrointestinal disorders (TEAE)” value is on record as 31.3%. In data set [6] (setting [10]), the “Subjects with head discomfort (TEAE)” value was “up to 13.3%” and the “Subjects with headache (TEAE)” value is “up to 21.4%”. In addition, the “Effects on ECG parameters, including the QT interval” value in data set [6] (in vivo) is recorded as “no relevant effects”. Further, in data set [6] (setting [11]), the “Subjects reporting at least one TEAE” value is on record as “All subjects”, the “Subjects with at least one sildenafil-related TEAE” value came to 87.5% and the “Subjects with at least one vericiguat-related TEAE” value is reported as 62.5%. For the same compound, the “Effect of co-administration of sildenafil on vericiguat pharmacokinetics” value in data set [7] (sildenafil 25–100 mg) was “did not affect”. Moreover, the “Time at which vericiguat Cmax values were reached post-administration” value in data set [7] (vericiguat 10 mg once daily, days 12–15) was “about 3 h”. Further, the “Increases in HR” value in data set [4] (healthy subjects, vericiguat 5–15 mg over several days) was 4–10 bpm.
Regarding `COC(=O)N(C)c1c(N)nc(-c2nn(Cc3ccccc3F)c3ncccc23)nc1N` [riociguat], in data set [3], the “Cmax at (time after intake)” value is 1 to 1.5 h and the Half-life was 7 to 12 h. In addition, the “Standing SBP after dosing lower than with placebo” value in data set [8] is recorded as “approximately 10 mmHg”.

The values above are taken from paper PMC9998565 (Clinical Pharmacokinetics, 2023).
